molecular target: T1, OR5AC2 (Homo sapiens) (UniProt Q9NZP5); conditions: stereoisomer not certain
T1 sequence (whole entry): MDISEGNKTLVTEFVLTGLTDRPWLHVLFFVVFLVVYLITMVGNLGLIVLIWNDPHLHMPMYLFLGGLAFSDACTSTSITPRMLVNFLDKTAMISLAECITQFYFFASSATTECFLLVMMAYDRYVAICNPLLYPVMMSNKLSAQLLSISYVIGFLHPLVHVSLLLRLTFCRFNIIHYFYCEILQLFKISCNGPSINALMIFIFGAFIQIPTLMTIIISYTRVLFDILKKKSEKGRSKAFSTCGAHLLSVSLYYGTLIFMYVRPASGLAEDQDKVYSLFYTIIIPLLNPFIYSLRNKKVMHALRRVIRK
How it was run: (§1)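 Assay methods differ from source to source, frequently being transient luciferase assays in mammalian cell lines. For each receptor–molecule pair, the label responsive (active) applies when the original authors judged the measured signal statistically different from baseline, and non-responsive (inactive) applies otherwise.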

Structure (SMILES) | odorant receptor agonist call
CC(C)=CCCC(C)CC=O (stereo not drawn) | inactive
CC(C)(C)C1CCCCC1OCCCCO (stereo not drawn) | inactive
CC1=CCC2CC1C2(C)C (stereo not drawn) | inactive
CC(=O)C=CC1=C(C)CCCC1(C)C | inactive
COc1ccc(C)cc1 | inactive
COC1CC2CC1C1CC(C=O)CC21 (stereo not drawn) | inactive
OCc1ccccc1 | inactive
CC(C)=CCCC(C)=CCO | inactive
CCCCC1CCC(=O)O1 (stereo not drawn) | inactive
C=CC(C)(CCC=C(C)C)OC(C)=O (stereo not drawn) | inactive
CCC(=O)C=CC1C(C)=CCCC1(C)C (stereo not drawn) | inactive
CCCCCCCCC(OC(C)=O)OC(C)=O | inactive

molecular target: T2, OR5AN1 (Homo sapiens) (UniProt Q8NGI8); conditions: stereoisomer not certain
T2 sequence (whole entry): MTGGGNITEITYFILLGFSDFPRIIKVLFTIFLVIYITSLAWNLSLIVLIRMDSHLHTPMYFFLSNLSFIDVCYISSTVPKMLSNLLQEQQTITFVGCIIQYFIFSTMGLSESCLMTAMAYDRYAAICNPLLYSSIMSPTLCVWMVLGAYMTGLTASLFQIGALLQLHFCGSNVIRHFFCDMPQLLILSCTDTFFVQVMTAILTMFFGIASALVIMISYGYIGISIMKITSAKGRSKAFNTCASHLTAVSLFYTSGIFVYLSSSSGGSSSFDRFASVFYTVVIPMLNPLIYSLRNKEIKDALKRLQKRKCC
How it was run: as §1

Structure (SMILES) | odorant receptor agonist call
CC1CC=CCCCCCCCCC(=O)C1 (stereo not drawn) | active
O=C1CCCCCCCCCC1 | inactive
O=C1CCCCCCC=CCCCCCCC1 | active
O=C1C=CCCCCCCCCCCCCO1 | active
O=C1CCCCCC=CCCCCCCCCO1 | active
O=C1CCCCCCCCC1 | inactive
CCC(=O)OCC(C)(C)OC(C)C1CCCC(C)(C)C1 (stereo not drawn) | inactive
CC1C(C)(C)C2=C(C(=O)CCC2)C1(C)C (stereo not drawn) | inactive
C1CCCCCCCCCCCCCC1 | inactive
CC1CC=CCCCCCCCCCC(=O)C1 (stereo not drawn) | active
O=C1CCCCCCCCCCCCCC1 | active
CC1CCCCCCCCCCCC(=O)C1 (stereo not drawn) | active
CCCCCCCC(=O)CCCCCCC | inactive
OC1CCCCCCCCCCCCCC1 | inactive
O=C1CCCC=CCCCCCCCCCC1 | active
CCCCCCCCCCCCCC(C)=O | inactive

Reference: the M2OR odorant receptor database
